According to ChEMBL document CHEMBL5303300, “EUbOPEN Chemogenomics Library - Multiplex” (2023):
Where “and” joins values, the source holds several entries; their conditions need not be identical. Identical values can stand only once.

System: U2OS
Assay: Multiplex assay against U2OS
Assay type: toxicity, cell-based
Conditions: human, number of replicates 2
Method in brief: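 Live cells were stained at seeding with Hoechst33342, BioTracker Green Microtubule Cytoskeleton Dye, MitoTracker Red and Annexin V Alexa Fluor 680. Following compound addition, they were imaged on a CQ1 microscope at 37°C and 5% CO2 and gated by CellPathfinder machine learning into Hoechst high-intensity objects or normal cells, with normal cells split into healthy, pyknosed or fragmented nuclei and pyknosed cells into mitotic or apoptotic. Tubulin, mitochondrial-mass and membrane-permeability phenotypes are per cents of healthy-nucleus cells.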

[1] = 12 h, 1 µM, compound concentration 1 uM
[2] = 12 h, 10 µM, compound concentration 10 uM
[3] = 24 h, 1 µM, compound concentration 1 uM
[4] = 24 h, 10 µM, compound concentration 10 uM
[5] = 48 h, 1 µM, compound concentration 1 uM
[6] = 48 h, 10 µM, compound concentration 10 uM

For `COc1cc(Br)c(S(=O)(=O)Nc2ccc(C(F)(F)F)c(O[C@@H]3CCN(C)C3)c2)cc1OC`, the “Population Fragmented Nuclei (%)” value [1] was 10% and 4%, the “Population Healthy Nuclei (%)” value [1] was 80% and 88% and the “Population Hoechst High Intensity Objects (%)” value [1] was 0%. For the same compound, the “Population Membrane Permeable-Phenotype (%)” value [1] was 4% and 0%, the “Population Mitochondria Different-Phenotype (%)” value [1] was 0% and the “Population Mitotic Cells (%)” value [1] was 100% and 46%. For the same compound, the “Population Normal (%)” value [1] was 100%, the “Population Pyknosed Nuclei (%)” value [1] was 10% and 7% and the “Population Tubulin-Different-Phenotype (%)” value [1] was 66% and 89%. For the same compound, the “Population Apoptotic (%)” value [2] was 60% and 78%, the “Population Healthy Nuclei (%)” value [2] was 67% and 85% and the “Population Hoechst High Intensity Objects (%)” value [2] was 0%. The “Population Membrane Permeable-Phenotype (%)” value [2] was 4% and 0%, the “Population Mitochondria Different-Phenotype (%)” value [2] was 4% and 0% and the “Population Mitotic Cells (%)” value [2] was 40% and 21%. For the same compound, the “Population Normal (%)” value [2] was 100%, the “Population Pyknosed Nuclei (%)” value [2] was 16% and 10% and the “Population Tubulin-Different-Phenotype (%)” value [2] was 66% and 59%. For the same compound, the “Population Apoptotic (%)” value [3] was 66% and 47%, the “Population Fragmented Nuclei (%)” value [3] was 7% and 3% and the “Population Healthy Nuclei (%)” value [3] was 85% and 88%. The “Population Hoechst High Intensity Objects (%)” value [3] was 0%, the “Population Membrane Permeable-Phenotype (%)” value [3] was 0% and 3% and the “Population Mitochondria Different-Phenotype (%)” value [3] was 0%. For the same compound, the “Population Mitotic Cells (%)” value [3] was 33% and 52%, the “Population Normal (%)” value [3] was 100% and the “Population Pyknosed Nuclei (%)” value [3] was 7%. The “Population Tubulin-Different-Phenotype (%)” value [3] was 77% and 87%, the “Population Fragmented Nuclei (%)” value [4] was 8% and 2% and the “Population Healthy Nuclei (%)” value [4] was 75% and 85%. The “Population Hoechst High Intensity Objects (%)” value [4] was 0%, the “Population Membrane Permeable-Phenotype (%)” value [4] was 0% and 2% and the “Population Mitochondria Different-Phenotype (%)” value [4] was 3% and 2%. The “Population Mitotic Cells (%)” value [4] was 83% and 48%, the “Population Normal (%)” value [4] was 100% and the “Population Pyknosed Nuclei (%)” value [4] was 16% and 11%. For the same compound, the “Population Tubulin-Different-Phenotype (%)” value [4] was 70% and 74%, the “Population Apoptotic (%)” value [5] was 30% and 51% and the “Population Healthy Nuclei (%)” value [5] was 69% and 89%. The “Population Hoechst High Intensity Objects (%)” value [5] was 0%, the “Population Membrane Permeable-Phenotype (%)” value [5] was 0% and 1% and the “Population Mitochondria Different-Phenotype (%)” value [5] was 0%. For the same compound, the “Population Mitotic Cells (%)” value [5] was 69% and 48%, the “Population Normal (%)” value [5] was 100% and 99% and the “Population Pyknosed Nuclei (%)” value [5] was 14% and 7%. The “Population Tubulin-Different-Phenotype (%)” value [5] was 79% and 91%, the “Population Apoptotic (%)” value [6] was 57% and 61% and the “Population Fragmented Nuclei (%)” value [6] was 9% and 1%. For the same compound, the “Population Healthy Nuclei (%)” value [6] was 79% and 91%, the “Population Hoechst High Intensity Objects (%)” value [6] was 0% and the “Population Membrane Permeable-Phenotype (%)” value [6] was 9% and 1%. For the same compound, the “Population Mitochondria Different-Phenotype (%)” value [6] was 5% and 0%, the “Population Mitotic Cells (%)” value [6] was 42% and 38% and the “Population Normal (%)” value [6] was 100%. The “Population Pyknosed Nuclei (%)” value [6] was 10% and 6% and the “Population Tubulin-Different-Phenotype (%)” value [6] was 92% and 81%.
`Cc1c(C(=O)Nc2ccc(N3C[C@@H](C)O[C@@H](C)C3)nc2)cccc1-c1ccc(OC(F)(F)F)cc1` [SONIDEGIB] was tested, and the “Population Apoptotic (%)” value [1] was 66% and 51%, the “Population Healthy Nuclei (%)” value [1] was 60% and 79% and the “Population Hoechst High Intensity Objects (%)” value [1] was 0%. The “Population Membrane Permeable-Phenotype (%)” value [1] was 4% and 1%, the “Population Mitochondria Different-Phenotype (%)” value [1] was 0% and the “Population Mitotic Cells (%)” value [1] was 33% and 48%. The “Population Normal (%)” value [1] was 100%, the “Population Pyknosed Nuclei (%)” value [1] was 7% and 13% and the “Population Tubulin-Different-Phenotype (%)” value [1] was 56% and 90%. For the same compound, the “Population Healthy Nuclei (%)” value [2] was 61% and 85%, the “Population Hoechst High Intensity Objects (%)” value [2] was 0% and the “Population Membrane Permeable-Phenotype (%)” value [2] was 0% and 1%. For the same compound, the “Population Mitochondria Different-Phenotype (%)” value [2] was 0%, the “Population Mitotic Cells (%)” value [2] was 100% and 54% and the “Population Normal (%)” value [2] was 100%. The “Population Pyknosed Nuclei (%)” value [2] was 11%, the “Population Tubulin-Different-Phenotype (%)” value [2] was 57% and 90% and the “Population Apoptotic (%)” value [3] was 50% and 66%. For the same compound, the “Population Healthy Nuclei (%)” value [3] was 68% and 85%, the “Population Hoechst High Intensity Objects (%)” value [3] was 0% and the “Population Membrane Permeable-Phenotype (%)” value [3] was 0% and 2%. The “Population Mitochondria Different-Phenotype (%)” value [3] was 0%, the “Population Mitotic Cells (%)” value [3] was 50% and 33% and the “Population Normal (%)” value [3] was 100% and 99%. For the same compound, the “Population Pyknosed Nuclei (%)” value [3] was 4% and 9%, the “Population Tubulin-Different-Phenotype (%)” value [3] was 64% and 88% and the “Population Apoptotic (%)” value [4] was 50% and 63%. The “Population Healthy Nuclei (%)” value [4] was 61% and 90%, the “Population Hoechst High Intensity Objects (%)” value [4] was 0% and the “Population Membrane Permeable-Phenotype (%)” value [4] was 4% and 1%. For the same compound, the “Population Mitochondria Different-Phenotype (%)” value [4] was 0%, the “Population Mitotic Cells (%)” value [4] was 50% and 36% and the “Population Normal (%)” value [4] was 100%. For the same compound, the “Population Pyknosed Nuclei (%)” value [4] was 10% and 7%, the “Population Tubulin-Different-Phenotype (%)” value [4] was 75% and 90% and the “Population Apoptotic (%)” value [5] was 33% and 54%. For the same compound, the “Population Healthy Nuclei (%)” value [5] was 60% and 89%, the “Population Hoechst High Intensity Objects (%)” value [5] was 0% and the “Population Membrane Permeable-Phenotype (%)” value [5] was 6% and 1%. The “Population Mitochondria Different-Phenotype (%)” value [5] was 0%, the “Population Mitotic Cells (%)” value [5] was 66% and 45% and the “Population Normal (%)” value [5] was 100%. The “Population Pyknosed Nuclei (%)” value [5] was 5% and 7%, the “Population Tubulin-Different-Phenotype (%)” value [5] was 70% and 89% and the “Population Apoptotic (%)” value [6] was 42% and 46%. The “Population Healthy Nuclei (%)” value [6] was 71% and 91%, the “Population Hoechst High Intensity Objects (%)” value [6] was 0% and the “Population Membrane Permeable-Phenotype (%)” value [6] was 0% and 1%. The “Population Mitochondria Different-Phenotype (%)” value [6] was 0%, the “Population Mitotic Cells (%)” value [6] was 57% and 53% and the “Population Normal (%)” value [6] was 100%. For the same compound, the “Population Pyknosed Nuclei (%)” value [6] was 8% and 6% and the “Population Tubulin-Different-Phenotype (%)” value [6] was 74% and 89%.
In the case of `CCCNc1ccc2ncc(-c3ccncc3)n2n1`, the “Population Apoptotic (%)” value [1] is reported as 60% and 74%, the “Population Healthy Nuclei (%)” value [1] is reported as 58% and 81% and the “Population Hoechst High Intensity Objects (%)” value [1] is reported as 0%. For the same compound, the “Population Membrane Permeable-Phenotype (%)” value [1] was 11% and 2%, the “Population Mitochondria Different-Phenotype (%)” value [1] was 11% and 0% and the “Population Mitotic Cells (%)” value [1] was 40% and 25%. For the same compound, the “Population Normal (%)” value [1] was 100%, the “Population Pyknosed Nuclei (%)” value [1] was 17% and 14% and the “Population Tubulin-Different-Phenotype (%)” value [1] was 76% and 86%. The “Population Apoptotic (%)” value [2] was 81% and 78%, the “Population Healthy Nuclei (%)” value [2] was 35% and 57% and the “Population Hoechst High Intensity Objects (%)” value [2] was 0% and 1%. The “Population Membrane Permeable-Phenotype (%)” value [2] was 6% and 8%, the “Population Mitochondria Different-Phenotype (%)” value [2] was 6% and 3% and the “Population Mitotic Cells (%)” value [2] was 18% and 22%. For the same compound, the “Population Normal (%)” value [2] was 100% and 98%, the “Population Pyknosed Nuclei (%)” value [2] was 24% and 33% and the “Population Tubulin-Different-Phenotype (%)” value [2] was 68% and 60%. For the same compound, the “Population Apoptotic (%)” value [3] was 66% and 87%, the “Population Healthy Nuclei (%)” value [3] was 71% and 89% and the “Population Hoechst High Intensity Objects (%)” value [3] was 0%. For the same compound, the “Population Membrane Permeable-Phenotype (%)” value [3] was 10% and 3%, the “Population Mitochondria Different-Phenotype (%)” value [3] was 3% and 1% and the “Population Mitotic Cells (%)” value [3] was 33% and 12%. The “Population Normal (%)” value [3] was 100% and 99%, the “Population Pyknosed Nuclei (%)” value [3] was 7% and the “Population Tubulin-Different-Phenotype (%)” value [3] was 76% and 88%. For the same compound, the “Population Apoptotic (%)” value [4] was 78% and 90%, the “Population Healthy Nuclei (%)” value [4] was 26% and 53% and the “Population Hoechst High Intensity Objects (%)” value [4] was 0% and 2%. The “Population Membrane Permeable-Phenotype (%)” value [4] was 16% and 7%, the “Population Mitochondria Different-Phenotype (%)” value [4] was 8% and 7% and the “Population Mitotic Cells (%)” value [4] was 21% and 9%. For the same compound, the “Population Normal (%)” value [4] was 100% and 97%, the “Population Pyknosed Nuclei (%)” value [4] was 31% and 33% and the “Population Tubulin-Different-Phenotype (%)” value [4] was 66% and 69%. The “Population Apoptotic (%)” value [5] was 57% and 66%, the “Population Healthy Nuclei (%)” value [5] was 71% and 88% and the “Population Hoechst High Intensity Objects (%)” value [5] was 0%. For the same compound, the “Population Membrane Permeable-Phenotype (%)” value [5] was 6% and 3%, the “Population Mitochondria Different-Phenotype (%)” value [5] was 6% and 2% and the “Population Mitotic Cells (%)” value [5] was 42% and 33%. For the same compound, the “Population Normal (%)” value [5] was 100%, the “Population Pyknosed Nuclei (%)” value [5] was 11% and 7% and the “Population Tubulin-Different-Phenotype (%)” value [5] was 69% and 86%. For the same compound, the “Population Apoptotic (%)” value [6] was 81% and 78%, the “Population Healthy Nuclei (%)” value [6] was 23% and 37% and the “Population Hoechst High Intensity Objects (%)” value [6] was 0% and 1%. For the same compound, the “Population Mitochondria Different-Phenotype (%)” value [6] was 23% and 8%, the “Population Mitotic Cells (%)” value [6] was 18% and 21% and the “Population Normal (%)” value [6] was 100% and 98%. For the same compound, the “Population Pyknosed Nuclei (%)” value [6] was 29% and 51% and the “Population Tubulin-Different-Phenotype (%)” value [6] was 46% and 62%.
